Laboratory results reported in ChEMBL document CHEMBL1127053, “3,4-Dimethyl-4-(3-hydroxyphenyl)piperidines: opioid antagonists with potent anorectant activity” (J Med Chem, 1993).
pIC50, pKi: −log10 of the molar value.

What was measured:
D(2) dopamine receptor = D(2) dopamine receptor (Rattus norvegicus, UniProt P61169); assay: Tested for affinity against dopamine D2 receptor using […] in rat brain; type: tissue-based
D(1A) dopamine receptor = D(1A) dopamine receptor (Rattus norvegicus, UniProt P18901); assay: Tested for affinity against dopamine D1 receptor using [3H]SCH-23,390 in rat brain; type: tissue-based
Sequence of D(1A) dopamine receptor (P18901 whole entry): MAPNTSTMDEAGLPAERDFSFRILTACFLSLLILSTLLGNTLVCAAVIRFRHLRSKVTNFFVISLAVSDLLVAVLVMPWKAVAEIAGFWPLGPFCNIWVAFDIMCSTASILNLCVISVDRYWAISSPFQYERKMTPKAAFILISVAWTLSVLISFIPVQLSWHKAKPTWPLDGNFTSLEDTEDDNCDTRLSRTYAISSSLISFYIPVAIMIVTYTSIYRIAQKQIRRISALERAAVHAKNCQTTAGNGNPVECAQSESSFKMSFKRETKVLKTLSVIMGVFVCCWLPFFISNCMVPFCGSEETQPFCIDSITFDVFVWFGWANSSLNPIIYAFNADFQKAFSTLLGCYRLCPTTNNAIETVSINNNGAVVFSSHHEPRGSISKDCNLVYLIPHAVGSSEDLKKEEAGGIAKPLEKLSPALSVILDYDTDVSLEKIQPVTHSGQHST

Dopamine receptor = assay: Tested for affinity against dopamine autoreceptor using [3H]apomorphine in rat brain; type: tissue-based
[1] = target: T1, Adrenergic receptor alpha-1 (Rattus norvegicus, UniProt P15823+P23944+P43140); assay: Tested for affinity against alpha-adrenergic using [3H]WB-4101 in rat brain; type: tissue-based
T1 sequence (P15823 whole entry): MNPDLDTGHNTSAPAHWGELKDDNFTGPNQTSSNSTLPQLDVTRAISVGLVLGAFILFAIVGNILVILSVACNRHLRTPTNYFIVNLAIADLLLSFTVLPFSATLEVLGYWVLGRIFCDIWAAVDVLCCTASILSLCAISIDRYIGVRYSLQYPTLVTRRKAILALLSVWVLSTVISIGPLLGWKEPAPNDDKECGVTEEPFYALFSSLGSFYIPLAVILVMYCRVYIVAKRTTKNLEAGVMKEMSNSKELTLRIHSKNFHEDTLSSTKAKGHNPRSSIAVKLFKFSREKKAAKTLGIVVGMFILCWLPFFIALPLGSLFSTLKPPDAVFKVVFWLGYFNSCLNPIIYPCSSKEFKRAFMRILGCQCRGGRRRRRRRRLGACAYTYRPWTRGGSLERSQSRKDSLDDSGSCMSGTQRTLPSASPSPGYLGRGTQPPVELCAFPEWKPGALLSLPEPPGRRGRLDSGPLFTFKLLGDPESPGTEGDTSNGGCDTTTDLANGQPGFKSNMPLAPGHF
T1 sequence (P23944 whole entry): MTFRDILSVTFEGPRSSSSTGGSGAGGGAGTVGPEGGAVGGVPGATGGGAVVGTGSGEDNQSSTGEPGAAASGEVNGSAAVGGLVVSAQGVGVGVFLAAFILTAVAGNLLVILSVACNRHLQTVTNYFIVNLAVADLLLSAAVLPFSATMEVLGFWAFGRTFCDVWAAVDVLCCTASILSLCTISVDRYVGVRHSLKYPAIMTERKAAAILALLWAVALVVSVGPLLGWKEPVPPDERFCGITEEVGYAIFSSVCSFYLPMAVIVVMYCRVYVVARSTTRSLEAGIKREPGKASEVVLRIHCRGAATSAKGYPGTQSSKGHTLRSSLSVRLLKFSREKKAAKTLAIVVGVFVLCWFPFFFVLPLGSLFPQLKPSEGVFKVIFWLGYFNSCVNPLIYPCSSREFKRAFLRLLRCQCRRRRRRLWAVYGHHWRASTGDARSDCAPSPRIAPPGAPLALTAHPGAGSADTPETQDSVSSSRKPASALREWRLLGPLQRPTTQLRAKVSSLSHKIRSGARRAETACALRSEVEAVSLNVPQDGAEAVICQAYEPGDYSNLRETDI
T1 sequence (P43140 whole entry): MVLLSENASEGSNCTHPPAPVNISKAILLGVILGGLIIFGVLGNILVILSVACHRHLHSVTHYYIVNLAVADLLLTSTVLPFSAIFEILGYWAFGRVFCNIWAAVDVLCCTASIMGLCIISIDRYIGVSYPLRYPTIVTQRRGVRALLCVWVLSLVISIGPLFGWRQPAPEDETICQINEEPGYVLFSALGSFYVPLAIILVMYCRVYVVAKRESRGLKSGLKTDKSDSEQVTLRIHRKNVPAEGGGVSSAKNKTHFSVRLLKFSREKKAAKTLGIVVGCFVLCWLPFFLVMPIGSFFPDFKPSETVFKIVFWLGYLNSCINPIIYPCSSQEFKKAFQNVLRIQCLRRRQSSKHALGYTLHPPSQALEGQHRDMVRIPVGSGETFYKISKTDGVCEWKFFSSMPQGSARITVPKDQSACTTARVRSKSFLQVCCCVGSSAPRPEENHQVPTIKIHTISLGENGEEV
Outline: (§1)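 Radioligand binding in cortical membranes from male Sprague-Dawley rats (110-150 g). Ligands: [3H]serotonin for 5-HT1, [3H]QNB for muscarinic, [3H]WB4101 for α1, [3H]clonidine for α2, [3H]dihydroalprenolol for β-adrenergic.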

Adrenergic receptor beta = Adrenergic receptor beta (Rattus norvegicus, UniProt P18090+P10608+P26255); assay: Tested for affinity against beta-adrenergic using [3H]dihydroalprenolol in rat brain; type: tissue-based; outline: as §1
[2] = Tested for affinity against phencyclidine using [3H]phencyclidine in rat brain; type: tissue-based
[3] = target: Delta-type opioid receptor (Rattus norvegicus, UniProt P33533); assay: Binding affinity towards delta-opioid receptor by displacement of [3H]DADL in rat brain homogenates; type: tissue-based
Sequence of Delta-type opioid receptor (P33533 whole entry): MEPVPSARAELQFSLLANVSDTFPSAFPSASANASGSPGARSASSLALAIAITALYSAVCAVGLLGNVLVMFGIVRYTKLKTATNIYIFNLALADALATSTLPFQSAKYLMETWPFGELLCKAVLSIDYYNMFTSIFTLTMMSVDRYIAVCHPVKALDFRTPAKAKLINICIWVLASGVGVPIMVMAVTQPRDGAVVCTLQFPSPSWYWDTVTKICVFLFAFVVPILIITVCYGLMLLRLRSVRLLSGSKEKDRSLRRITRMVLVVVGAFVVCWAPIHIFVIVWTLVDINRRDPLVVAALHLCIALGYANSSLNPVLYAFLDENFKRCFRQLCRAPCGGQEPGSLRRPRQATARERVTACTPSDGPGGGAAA
Outline: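 Radioligand displacement. Kappa: [3H]EKC, guinea pig cortex, with fentanyl and DADL added to block mu/delta binding. Delta: [3H]DADL, rat brain homogenate.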

[4] = target: Kappa-type opioid receptor (Rattus norvegicus) (UniProt P34975); assay: Antagonism of bremazocine induced kappa receptor diuresis in rats at a concentration of 0.08 mg/kg subcutaneously; type: functional, organism-based; set-up: dose 0.08 mg/kg
Sequence of Kappa-type opioid receptor (Rattus norvegicus) (P34975 whole entry): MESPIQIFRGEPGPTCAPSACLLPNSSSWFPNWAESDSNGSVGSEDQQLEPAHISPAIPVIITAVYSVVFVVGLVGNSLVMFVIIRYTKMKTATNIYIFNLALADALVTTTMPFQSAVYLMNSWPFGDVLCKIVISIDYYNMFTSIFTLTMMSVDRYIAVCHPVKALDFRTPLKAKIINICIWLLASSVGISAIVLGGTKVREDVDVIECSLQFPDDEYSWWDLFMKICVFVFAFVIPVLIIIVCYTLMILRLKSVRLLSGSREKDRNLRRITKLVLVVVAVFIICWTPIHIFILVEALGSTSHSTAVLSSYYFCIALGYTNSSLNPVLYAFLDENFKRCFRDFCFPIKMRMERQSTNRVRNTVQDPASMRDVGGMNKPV
Outline: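 Male Long-Evans hooded rats (350-500 g), reused no more than twice weekly. Bremazocine 0.08 mg/kg sc, test antagonist sc on the opposite side without delay. Rats housed in metabolism cages; urine volume recorded at 2 and 5 h. 3 rats/dose, doses varied 2-fold. AD50 = dose reducing cumulative 5-h induced urination by 50%.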

[5] = target: Mu-type opioid receptor (Mus musculus) (UniProt P42866); assay: Antagonistic activity towards morphine induced mu-opioid receptor by mouse writhing assay at 1.25 mg/kg subcutaneously; type: functional, organism-based; set-up: dose 1.25 mg/kg
Sequence of Mu-type opioid receptor (Mus musculus) (P42866 whole entry): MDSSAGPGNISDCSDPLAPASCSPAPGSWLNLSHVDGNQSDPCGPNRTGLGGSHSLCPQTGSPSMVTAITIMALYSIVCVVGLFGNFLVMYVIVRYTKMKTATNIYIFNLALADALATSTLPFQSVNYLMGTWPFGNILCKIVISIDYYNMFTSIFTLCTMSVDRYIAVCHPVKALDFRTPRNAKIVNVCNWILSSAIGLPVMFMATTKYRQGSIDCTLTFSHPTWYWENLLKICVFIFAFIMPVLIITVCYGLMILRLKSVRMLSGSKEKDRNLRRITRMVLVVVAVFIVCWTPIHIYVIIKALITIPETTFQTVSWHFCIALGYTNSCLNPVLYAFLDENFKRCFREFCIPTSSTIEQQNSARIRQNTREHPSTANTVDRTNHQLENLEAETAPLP
Outline: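 Mouse acetic acid writhing: 0.6% acetic acid ip, writhes counted for 10 min starting 5 min after injection. Agonist (morphine 1.25 mg/kg or U50,488 2.5 mg/kg) and antagonist given sc 20 min before acid. 5 mice/point, ≥5 doses varied 2-fold, each mouse used once. AD50 = antagonist dose reducing agonist-induced writhing inhibition to 50%.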

[6] = target: Muscarinic acetylcholine receptor; assay: Tested for affinity against muscarinic acetylcholine using [3H]quinuclidinyl benzylate in rat brain; type: tissue-based; outline: as §1
[7] = Tested for affinity against serotonin 5-HT1 receptor using [3H]5-HT in rat brain; type: tissue-based; outline: as §1
[8] = target: Serotonin receptor 2a and 2c (5HT2A and 5HT2C) (Rattus norvegicus, UniProt P08909+P14842); assay: Tested for affinity against serotonin 5-HT2 receptor using […] (frontal cortex) in rat brain; type: tissue-based
[9] = target: Delta-type opioid receptor (Mus musculus) (UniProt P32300); settings: Vas deferens; 2 nM
Sequence of Delta-type opioid receptor (Mus musculus) (P32300 whole entry): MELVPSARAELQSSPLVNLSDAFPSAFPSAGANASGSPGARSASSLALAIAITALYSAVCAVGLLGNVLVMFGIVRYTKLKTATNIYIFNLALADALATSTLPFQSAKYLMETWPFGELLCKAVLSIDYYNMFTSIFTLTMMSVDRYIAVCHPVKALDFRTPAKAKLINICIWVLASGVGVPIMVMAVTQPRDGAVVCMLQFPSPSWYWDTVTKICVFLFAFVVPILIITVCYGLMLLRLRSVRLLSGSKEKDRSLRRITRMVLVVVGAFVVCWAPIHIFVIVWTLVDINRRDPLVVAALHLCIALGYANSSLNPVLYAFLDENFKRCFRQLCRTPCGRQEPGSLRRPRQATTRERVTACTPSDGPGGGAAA

[10] = target: Kappa-type opioid receptor (Cavia porcellus) (UniProt P41144); settings: Ileum, 2 nM
Sequence of Kappa-type opioid receptor (Cavia porcellus) (P41144 whole entry): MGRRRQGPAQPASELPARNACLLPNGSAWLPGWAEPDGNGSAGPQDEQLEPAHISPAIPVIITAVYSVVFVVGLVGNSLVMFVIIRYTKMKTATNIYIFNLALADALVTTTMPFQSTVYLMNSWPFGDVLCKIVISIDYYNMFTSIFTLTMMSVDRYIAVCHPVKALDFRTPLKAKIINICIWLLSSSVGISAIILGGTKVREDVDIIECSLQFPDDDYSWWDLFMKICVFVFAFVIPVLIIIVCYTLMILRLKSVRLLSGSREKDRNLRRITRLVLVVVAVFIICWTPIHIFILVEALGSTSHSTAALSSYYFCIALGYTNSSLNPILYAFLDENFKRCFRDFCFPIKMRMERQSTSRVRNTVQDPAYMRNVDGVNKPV

[11] = target: Mu-type opioid receptor (Cavia porcellus) (UniProt P97266); settings: Ileum, 2 nM
Sequence of Mu-type opioid receptor (Cavia porcellus) (P97266 whole entry): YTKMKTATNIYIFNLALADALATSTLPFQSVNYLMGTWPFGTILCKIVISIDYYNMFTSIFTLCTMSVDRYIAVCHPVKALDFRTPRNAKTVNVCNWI

Sequence of D(2) dopamine receptor (P61169 whole entry): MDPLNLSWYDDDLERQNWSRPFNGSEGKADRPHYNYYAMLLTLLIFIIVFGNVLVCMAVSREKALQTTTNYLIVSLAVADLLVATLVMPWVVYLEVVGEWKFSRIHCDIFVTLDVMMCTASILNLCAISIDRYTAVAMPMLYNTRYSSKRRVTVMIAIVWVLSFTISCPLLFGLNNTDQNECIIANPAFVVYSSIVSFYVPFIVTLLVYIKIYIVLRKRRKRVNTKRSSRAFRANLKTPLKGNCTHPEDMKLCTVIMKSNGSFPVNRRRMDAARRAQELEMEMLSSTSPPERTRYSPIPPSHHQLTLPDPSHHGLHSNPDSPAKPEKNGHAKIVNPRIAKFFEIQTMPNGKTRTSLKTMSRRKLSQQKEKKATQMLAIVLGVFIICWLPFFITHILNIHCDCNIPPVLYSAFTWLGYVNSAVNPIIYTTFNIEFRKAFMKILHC

Compound: C[C@H]1CN(CC[C@H](O)C2CCCCC2)CC[C@@]1(C)c1cccc(O)c1
- pIC50 (D(2) dopamine receptor): < 6.00
- pIC50 (D(1A) dopamine receptor): < 6.00
- IC50 (Dopamine receptor): > 1 µM
- IC50 [1]: > 5 µM
- IC50 (Adrenergic receptor beta): > 5 µM
- pIC50 [2]: < 6.00
- pKi [3]: 8.28
- AD50 [4]: 0.38 mg/kg
- AD50 [5]: 0.015 mg/kg
- IC50 [6]: > 10 µM
- pIC50 [7]: < 6.00
- IC50 [8]: > 1 µM
- Ke [9]: 1.64 nM
- Ke [10]: 0.31 nM
- Ke [11]: 0.24 nM
